Reference: ChEMBL document CHEMBL1671645, “Pharmacokinetics and absorption of posaconazole oral suspension under various gastric conditions in healthy volunteers” (Antimicrob Agents Chemother, 2009)

Assays:
[1] = AUC in fasted healthy human at 400 mg administered as single dose suspension coadministered with acidic carbonated beverage; format: ADME, organism-based; conditions: plasma
Summary of the method: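 This was a four-way crossover in 12 healthy subjects with 7–10 day washouts. Each took one fasting 400 mg oral suspension dose, with 12 oz ginger ale and/or esomeprazole 40 mg once each morning on days −2 to 1, with dosing on day 1. Plasma was sampled 0–168 h and measured by LC-MS/MS (LLOQ 5.00 ng/ml). Analysis was noncompartmental, with CL/F = dose/AUC_I and V/F = (CL/F)/K.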

[2] = AUC in fasted healthy human at 400 mg administered as single dose suspension; format: ADME, organism-based; conditions: plasma
[3] = Tmax in fasted healthy human at 400 mg administered as single dose suspension; format: ADME, organism-based; conditions: in vivo
Summary of the method: (§1)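 Single oral suspension dose in fasting healthy volunteers, alone, with 12 oz ginger ale, after esomeprazole 40 mg once each morning days −2 to 1, or both; four-way crossover, 7–10-day washout. EDTA plasma 0–168 h. LC-MS/MS (LLOQ 5.00 ng/ml). t1/2 = ln(2)/K from terminal log-linear regression; Tmax median.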

[4] = Tmax in fasted healthy human at 400 mg administered as single dose suspension coadministered with acidic carbonated beverage and proton pump inhibitor; format: ADME, organism-based; conditions: in vivo; summary of the method: as §1
Homo sapiens [5] = assay: Apparent total body clearance in fasted healthy human at 400 mg BID, po administered as suspension for 7 days; format: ADME, organism-based; conditions: in vivo, 168 h
Summary of the method: (§2)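 Twelve healthy subjects took oral suspension for 7 days as 400 mg BID or 200 mg QID, either fasting or with a Boost-type nutritional supplement, in a crossover with 14–21 day washouts. Nonfat snacks of 800 cal/day or less were allowed. Plasma was sampled 0–168 h after the day-7 morning dose only and analysed by LC-MS/MS. AUC is AUC_τ, normalized to dose.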

Homo sapiens [6] = assay: Apparent total body clearance in fasted healthy human at 200 mg QID, po administered as suspension for 7 days; format: ADME, organism-based; conditions: in vivo, 168 h; summary of the method: as §2
[7] = Apparent total body clearance in fasted healthy human at 400 mg administered as single dose suspension after consumption of high fat meal; format: ADME, organism-based; conditions: in vivo
Summary of the method: (§3)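 In a crossover of 12 healthy subjects, each took a single 400 mg oral suspension dose 5 min before, midway through (about 10 min into a 20-min meal), or 20 min after a high-fat meal of about 50 g fat. Plasma was drawn 0–168 h and measured by LC-MS/MS. Parameters are noncompartmental, with AUC to the last measurable time.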

[8] = Half life in fasted healthy human at 400 mg administered as single dose suspension; format: ADME, organism-based; conditions: in vivo; summary of the method: as §1
[9] = Half life in fasted healthy human at 400 mg administered as single dose suspension coadministered with acidic carbonated beverage and proton pump inhibitor; format: ADME, organism-based; conditions: in vivo; summary of the method: as §1
[10] = Half life in fasted healthy human at 400 mg BID, po administered as suspension for 7 days; format: ADME, organism-based; conditions: in vivo
Summary of the method: (§4)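 Healthy volunteers given oral suspension (40 mg/ml) for 7 days, fasted or with nutritional supplement (Boost); four-way crossover, 14–21-day washout, nonfat snacks ≤800 cal/day allowed. On day 7 only the morning dose was given; plasma sampled predose to 168 h after it. LC-MS/MS (LLOQ 5.00 ng/ml). t1/2 = ln(2)/K from log-linear terminal slope; Tmax as median.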

[11] = Half life in healthy human at 400 mg BID, po administered as suspension for 7 days coadministered with nutritional supplement; format: ADME, organism-based; conditions: in vivo; summary of the method: as §4
[12] = Half life in fasted healthy human at 400 mg administered as single dose suspension 5 mins before consumption of high fat meal; format: ADME, organism-based; conditions: in vivo
Summary of the method: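 Single oral suspension dose in healthy volunteers while fasting, 5 min before, midway through (about 10 min into a 20-min meal), or 20 min after a high-fat meal (approx 50 g fat); four-way crossover, 7–10-day washout. Plasma 0–168 h by LC-MS/MS (LLOQ 5.00 ng/ml). t1/2 = ln(2)/K; Tmax median.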

[13] = Apparent volume of distribution in fasted healthy human at 400 mg administered as single dose suspension 5 mins before consumption of high fat meal; format: ADME, organism-based; conditions: in vivo, read-out: Vc/F; summary of the method: as §3
[14] = Apparent volume of distribution in healthy human at 400 mg administered as single dose suspension coadministered with nutritional supplement; format: ADME, organism-based; conditions: in vivo
Summary of the method: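 A three-way crossover in 13 healthy subjects gave one 400 mg oral suspension dose with a nutritional supplement, either alone, with metoclopramide 10 mg orally three times daily on the day before and the day of dosing, or with a single 4 mg dose of loperamide. Plasma was taken 0–168 h for LC-MS/MS. Analysis was noncompartmental.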

Homo sapiens [15] = assay: Toxicity in healthy human assessed as adverse events at 400 mg administered as single dose suspension coadministered with acidic carbonated beverage; format: organism-based; conditions: in vivo
Summary of the method: (§5)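 Healthy volunteers monitored for adverse events, vital signs, clinical laboratory values and 12-lead ECG. Adverse events tabulated by body system or organ class and severity and summarized by treatment across the crossover regimens.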

Homo sapiens [16] = assay: Toxicity in healthy human assessed as adverse events at 400 mg administered as single dose suspension coadministered with acidic carbonated beverage and proton pump inhibitor; format: organism-based; parameters: scale not given: the % may be the effect or the level left; conditions: in vivo; summary of the method: as §5
Homo sapiens [17] = assay: Toxicity in healthy human assessed as nausea at 400 mg administered as single dose suspension coadministered with nutritional supplement and 10 mg metoclopramide; format: organism-based; conditions: in vivo
Summary of the method: (§6)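 Three-way randomized crossover in 13 healthy volunteers with a 7- to 10-day washout. Each period was one 400-mg oral posaconazole suspension dose with a nutritional supplement. Metoclopramide 10 mg was given orally three times daily on the day before and the day of dosing; loperamide was a single 4 mg. Safety was assessed from adverse events, tabulated by body system and severity per treatment.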

Homo sapiens [18] = assay: Toxicity in healthy human assessed as fatigue at 400 mg administered as single dose suspension coadministered with nutritional supplement and 10 mg metoclopramide; format: organism-based; conditions: in vivo; summary of the method: as §6
Homo sapiens [19] = assay: Toxicity in healthy human assessed as dizziness at 400 mg administered as single dose suspension coadministered with nutritional supplement and 10 mg metoclopramide; format: organism-based; conditions: in vivo; summary of the method: as §6
Homo sapiens [20] = assay: Toxicity in healthy human assessed as dizziness at 400 mg administered as single dose suspension coadministered with nutritional supplement and 4 mg loperamide as two 2 mg tablets; format: organism-based; conditions: in vivo; summary of the method: as §6
[21] = Cmax in healthy human plasma at 400 mg BID, po administered as suspension for 7 days coadministered with nutritional supplement; format: ADME, organism-based; parameters: dose 400 mg, route oral; summary of the method: as §2
[22] = Cmax in fasted healthy human plasma at 200 mg QID, po administered as suspension for 7 days; format: ADME, organism-based; parameters: dose 200 mg, route oral; summary of the method: as §2
[23] = Cmax in fasted healthy human plasma at 400 mg administered as single dose suspension; format: ADME, organism-based; parameters: dose 400 mg
[24] = Cmax in fasted healthy human plasma at 400 mg administered as single dose suspension after 20 mins after consumption of high fat meal; format: ADME, organism-based; parameters: dose 400 mg; summary of the method: as §3
[25] = Cmax in fasted healthy human plasma at 400 mg administered as single dose suspension after consumption of high fat meal; format: ADME, organism-based; parameters: dose 400 mg; summary of the method: as §3
[26] = Cmax in healthy human plasma at 400 mg administered as single dose suspension coadministered with nutritional supplement and 4 mg loperamide as two 2 mg tablets; format: ADME, organism-based; parameters: dose 400 mg; conditions: po
Summary of the method: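 Oral suspension (40 mg/ml) single dose with nutritional supplement plus loperamide 4 mg single dose, healthy volunteers, three-way crossover with 7–10-day washout. EDTA plasma drawn predose and 1–168 h postdose. LC-MS/MS assay (LLOQ 5.00 ng/ml). Noncompartmental parameters; Tmax reported as median (range).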

CC[C@@H]([C@H](C)O)n1ncn(-c2ccc(N3CCN(c4ccc(OC[C@@H]5CO[C@@](Cn6cncn6)(c6ccc(F)cc6F)C5)cc4)CC3)cc2)c1=O [POSACONAZOLE]
AUC [1]: 9610 ng·h/mL | AUC [2]: 4280 ng·h/mL | Tmax [3]: 5 h | Tmax [4]: 6 h | CL/F (Homo sapiens [5]): 54.6 L/h | CL/F (Homo sapiens [6]): 21.2 L/h | CL/F [7]: 395 mL/min | half-life [8]: 27.4 h | half-life [9]: 27.8 h | half-life [10]: 25.7 h | half-life [11]: 29.5 h | half-life [12]: 23.9 h | Vd/F [13]: 1900 L | Vd/F [14]: 1660 L | Activity (Homo sapiens [15]): 25% | Activity (Homo sapiens [16]): 25% | Activity (Homo sapiens [17]): 23% | Activity (Homo sapiens [18]): 15% | Activity (Homo sapiens [19]): 15% | Activity (Homo sapiens [20]): 15% | Cmax [21]: 1590 ng/mL | Cmax [22]: 2300 ng/mL | Cmax [23]: 181 ng/mL | Cmax [24]: 544 ng/mL | Cmax [25]: 544 ng/mL | Cmax [26]: 294 ng/mL
